Data reported in ChEMBL document CHEMBL1126268, “Antimitotic agents. Chiral isomers of ethyl [5-amino-1,2-dihydro-3-(4-hydroxyphenyl)-2-methylpyrido[3,4-b]pyrazin-7 -yl]carbamate” (J Med Chem, 1992).

Experiments:
L1210 [1] = test: The compound was tested in vitro for mitotic inhibition against proliferation of cultured lymphoid leukemia L1210 cells; type: functional, Mus musculus
Method in brief: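 Cultured lymphoid leukemia L1210 cells exposed to agent for 12 h; mitotic index scored as cells in mitosis over total cells; value is the nanomolar concentration producing a mitotic index of 0.5.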

P388 [2] = test: The compound was tested in vivo for percent increase in life span against lymphocytic leukemia P388 in mice after intraperitoneal administration of 30 mg/kg dose; type: functional; conditions: Mus musculus, P388, ip
Method in brief: (§1)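 Mice bearing lymphocytic leukemia P388. The reported value is the percent increase in life span at the highest nontoxic dose tested.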

L1210 [3] = test: The compound was tested in vitro for cytotoxicity against proliferation of cultured lymphoid leukemia L1210 cells; type: functional, cell-based; conditions: Mus musculus
Method in brief: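 Cultured lymphoid leukemia L1210 cells exposed to agent for 48 h; value is the nanomolar concentration giving 50% of control growth.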

P388 [4] = test: The compound was tested in vivo for percent increase in life span against lymphocytic leukemia P388 in mice after intraperitoneal administration of 0.22 mg/kg dose; type: functional; conditions: Mus musculus, P388, ip; method in brief: as §1
P388 [5] = test: The compound was tested in vivo for percent increase in life span against lymphocytic leukemia P388 in mice after intraperitoneal administration of 1 mg/kg dose; type: functional; conditions: Mus musculus, P388, ip; method in brief: as §1
P388 [6] = test: The compound was tested in vivo for percent increase in life span against lymphocytic leukemia P388 in mice after intraperitoneal administration of 25 mg/kg dose; type: functional; conditions: Mus musculus, P388, ip; method in brief: as §1
P388 [7] = test: The compound was tested in vivo for percent increase in life span against lymphocytic leukemia P388 in mice after intraperitoneal administration of 0.5 mg/kg dose; type: functional; conditions: Mus musculus, P388, ip; method in brief: as §1
P388 [8] = test: The compound was tested in vivo for percent increase in life span against lymphocytic leukemia P388 in mice after intraperitoneal administration of 0.25 mg/kg dose; type: functional; conditions: Mus musculus, P388, ip; method in brief: as §1

CCOC(=O)Nc1cc2c(c(N)n1)N=C(c1ccccc1)[C@@H](C)N2
MI0.5 (L1210 [1]): 27 nM
ILS at 30 mg/kg (P388 [2]): 88%

CCOC(=O)Nc1cc2c(c(N)n1)N=C(c1ccc(O)cc1)[C@H](C)N2
MI0.5 (L1210 [1]): 0.3 nM
IC50 (L1210 [3]): 0.18 nM
ILS at 0.22 mg/kg (P388 [4]): 58%

CCOC(=O)Nc1cc2c(c(N)n1)N=C(c1ccc(OC)cc1)C(C)N2 (stereo not given)
MI0.5 (L1210 [1]): 0.42 nM
ILS at 1 mg/kg (P388 [5]): 69%

CCOC(=O)Nc1cc2c(c(N)n1)N=C(c1ccccc1)C(C)N2 (racemic)
MI0.5 (L1210 [1]): 0.58 nM
ILS at 1 mg/kg (P388 [5]): 71%

CCOC(=O)Nc1cc2c(c(N)n1)N=C(c1ccc(O)cc1)[C@@H](C)N2
IC50 (L1210 [3]): 32 nM
ILS at 25 mg/kg (P388 [6]): 77%

CCOC(=O)Nc1cc2c(c(N)n1)N=C(c1ccccc1)[C@H](C)N2 [MIVOBULIN]
MI0.5 (L1210 [1]): 0.14 nM
IC50 (L1210 [3]): 0.09 nM
ILS at 0.5 mg/kg (P388 [7]): 64%

CCOC(=O)Nc1cc2c(c(N)n1)N=C(c1ccc(O)cc1)C(C)N2 (racemic)
MI0.5 (L1210 [1]): 0.47 nM
IC50 (L1210 [3]): 0.22 nM
ILS at 0.5 mg/kg (P388 [7]): 55%

CCOC(=O)Nc1cc2c(c(N)n1)N=C(c1ccc(OCc3ccccc3)cc1)C(C)N2 (stereo not given)
MI0.5 (L1210 [1]): 30 nM
IC50 (L1210 [3]): 7 nM
ILS at 1 mg/kg (P388 [5]): 120%

CCCCNC(=O)Oc1ccc(C2=Nc3c(cc(NC(=O)OCC)nc3N)NC2C)cc1 (stereo not given)
IC50 (L1210 [3]): 0.47 nM
ILS at 0.25 mg/kg (P388 [8]): 120%

CCOC(=O)Nc1cc2c(c(N)n1)N=C(c1ccc(OC(=O)NCCCl)cc1)C(C)N2 (stereo not given)
IC50 (L1210 [3]): 0.043 nM
ILS at 1 mg/kg (P388 [5]): 90%

CCOC(=O)Nc1cc2c(c(NC(=O)NCCCl)n1)N=C(c1ccc(OC(=O)NCCCl)cc1)C(C)N2 (stereo not given)
IC50 (L1210 [3]): 570 nM
